Rows were chosen to be rich in hits. Some 2.6% of all compounds tested hit in one or more screens of this group.
F508del corr – correctors of CFTR F508del function in bronchial epithelial cells; CFBE cells, YFP halide quenching; stimulated with forskolin plus potentiator P3; % fluorescence drop versus neutral controls; activity (quench increase), % at 7.58 µM; actives 0.36% (n = 350,000);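 active means mean added fluorescence quench of at least 8% versus neutral control, with both replicates also reaching 8%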;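 further: cells transiently co-express mutant CFTR-F508del with the halide-sensitive YFP; corrector assay measuring rescue of mutant channel to the surface after 24 h compound exposure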
E-sel inducer – E-selectin induction on HUVECs; HUVEC E-selectin immunofluorescence imaging; normalized: neutral wells 0, TNF-alpha wells 100; activation, % at 7.58 µM; actives 0.37% (n = 260,000);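 active means mean E-selectin-positive cell signal at least 10% of the positive control, reached in at least 60% of replicates, without over 20% cell loss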
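System: HUVEC / Compound: single concentration / Signal: immunofluorescence imaging / Read-out: percent E-selectin-positive cells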
miR-122 sensor – inhibitors of miR-122 in Huh7 cells; Huh7 miR-122 Renilla luciferase sensor, 48 h; neutral wells = 0, positive control = 100; activation (reporter increase), % at 12.5 µM; actives 0.3% (n = 340,000);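 active means mean replicate activation score at least 90 and every replicate individually at or above 90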;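 further: higher luciferase means less miR-122 activity so hits act as miR-122 inhibitors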
GSIS activator – GLuc luminescence reporter in INS-1E cells, primary screen for activators of glucose-dependent secretion of insulin; AID 743287; actives 0.61% (n = 370,000); INS-1E GLuc reporter insulin secretion, 2-3 h; activation, % at 16.6 µM;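 active means lowest replicate activation of at least 40%, so every replicate reaches that level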;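 further: 0% = median of neutral control wells and 100% = median of IBMX positive control wells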
ERAP1 inh – inhibitors of human ERAP1 aminopeptidase. Q9NZ08. recombinant ERAP1, Leu-AMC fluorescence, 60 min. inhibition, % at 10.7 µM. actives 0.15% (n = 340,000);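 active means mean replicate inhibition of at least 30%, or all replicates individually reaching that 30% level; inactive means mean below 30% and not every replicate reaching it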;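 further: 0% = neutral control wells and 100% = L-leucinethiol positive control wells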
Target sequence (Q9NZ08 whole entry, looked up): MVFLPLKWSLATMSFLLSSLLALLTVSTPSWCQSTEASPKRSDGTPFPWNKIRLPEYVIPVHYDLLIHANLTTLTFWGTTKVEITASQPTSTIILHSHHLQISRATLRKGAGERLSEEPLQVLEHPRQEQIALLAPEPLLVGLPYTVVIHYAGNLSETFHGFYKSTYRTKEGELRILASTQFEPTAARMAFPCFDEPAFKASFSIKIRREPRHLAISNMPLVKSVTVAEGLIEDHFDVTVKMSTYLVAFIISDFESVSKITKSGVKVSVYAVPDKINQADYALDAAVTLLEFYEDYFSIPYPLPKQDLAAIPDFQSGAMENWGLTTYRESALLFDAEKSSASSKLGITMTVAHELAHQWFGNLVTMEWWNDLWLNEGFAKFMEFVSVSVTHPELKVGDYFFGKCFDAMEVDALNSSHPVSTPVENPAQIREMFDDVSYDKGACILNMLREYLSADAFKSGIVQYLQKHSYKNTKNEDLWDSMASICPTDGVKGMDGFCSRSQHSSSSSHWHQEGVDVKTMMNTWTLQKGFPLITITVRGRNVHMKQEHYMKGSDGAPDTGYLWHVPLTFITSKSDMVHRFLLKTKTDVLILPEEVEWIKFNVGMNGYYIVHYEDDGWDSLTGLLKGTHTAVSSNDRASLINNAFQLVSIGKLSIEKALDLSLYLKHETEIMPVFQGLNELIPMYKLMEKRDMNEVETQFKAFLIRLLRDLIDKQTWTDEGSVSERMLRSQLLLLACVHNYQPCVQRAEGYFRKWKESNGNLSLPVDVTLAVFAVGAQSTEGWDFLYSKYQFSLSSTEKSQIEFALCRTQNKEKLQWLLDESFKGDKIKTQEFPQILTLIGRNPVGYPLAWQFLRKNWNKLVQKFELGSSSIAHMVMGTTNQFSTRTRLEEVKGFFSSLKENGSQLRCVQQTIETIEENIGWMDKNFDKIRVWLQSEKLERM
DENV2 CPE rescue – inhibitors of DENV2 cytopathic effect; CPE inhibition, % at 9.99 µM; DENV2-infected cells, cytopathic effect rescue, plate reader; actives 1.7% (n = 350,000); in the data active means CPE inhibition above about 20%, passing the limit was not always enough; tested in BHK-21 cells;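 further: 0% = median of neutral control wells and 100% = median of positive control wells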
An asterisk follows results filed as active; [ ] = remark or other dose.

How did CC(C)[C@H]1C(=O)N[C@@H](c2ccccc2)CC=CC[C@H](C)Oc2ccccc2C(=O)N1C (mixture of isomers) do in these assays?
GSIS activator: -8

Results for CCc1c(C)c2cc(Cl)c(O)c(CN3CCCC3)c2oc1=O ?
F508del corr: 1; miR-122 sensor: -5; GSIS activator: 32; ERAP1 inh: 36*; DENV2 CPE rescue: inconclusive

How did Cc1c(N(C)C)nc2ccccc2c1N do in these assays?
miR-122 sensor: 1

How did C[C@H](CO)N1C[C@H](C)[C@H](CN(C)C(=O)Nc2ccc(F)cc2)OCCCC[C@H](C)Oc2ccc(NC(=O)c3ccccc3)cc2C1=O do in these assays?
F508del corr: -2; E-sel inducer: 1; miR-122 sensor: 7[16.7 µM]; GSIS activator: -16; ERAP1 inh: 0; DENV2 CPE rescue: 84*

What do the screens show for `COc1ccc(S(=O)(=O)N(C)C[C@H]2Oc3c(NS(=O)(=O)c4cccs4)cccc3C(=O)N([C@@H](C)CO)C[C@@H]2C)cc1`?
F508del corr: -2; E-sel inducer: 0; GSIS activator: 0; ERAP1 inh: -1; DENV2 CPE rescue: 36*

How did COC(=O)[C@@]1(Cc2ccc(F)cc2)[C@H]2c3cc(C(=O)N(C)C)n(Cc4ccc(OC(F)(F)F)cc4)c3C[C@H]2CN1C(=O)c1ccccc1 do in these assays?
F508del corr: 1; E-sel inducer: 0; GSIS activator: -2; DENV2 CPE rescue: 20*

Results for O=C(O)C[C@H]1C[C@H]2c3cc(NC(=O)NC4CCCC4)ccc3O[C@H]2[C@H](CO)O1 ?
F508del corr: 1; E-sel inducer: 0; miR-122 sensor: -6[16.7 µM]; GSIS activator: 6; ERAP1 inh: -1; DENV2 CPE rescue: 36*

Results for COc1ccc(NC(=O)N(C)C[C@H]2OCc3ccccc3-c3ccccc3C(=O)N([C@@H](C)CO)C[C@H]2C)cc1 ?
F508del corr: -1; E-sel inducer: 0; GSIS activator: 15; ERAP1 inh: 0; DENV2 CPE rescue: 10

How did COc1ccc(/C=C/C(=O)Oc2ccc(/C=N/NC(=O)c3ccccc3)cc2)cc1OC do in these assays?
miR-122 sensor: 1; GSIS activator: 129*

Results for Cc1c(P(=S)(c2ccccc2)c2ccccc2)[n+]2ccccc2n1C/C=C/c1ccccc1 ?
F508del corr: 3; E-sel inducer: 0; miR-122 sensor: -18; GSIS activator: 243*; DENV2 CPE rescue: 8

Results for C[C@@H]1CN([C@@H](C)CO)C(=O)Cc2cc(NS(=O)(=O)c3ccccc3)ccc2O[C@@H]1CN(C)S(C)(=O)=O ?
F508del corr: -1; E-sel inducer: -1; miR-122 sensor: 9[16.7 µM]; GSIS activator: 22; ERAP1 inh: -1; DENV2 CPE rescue: 24*

How did CCC(=O)N1[C@@H](C#N)[C@H](c2ccccc2-c2ccccc2)[C@@H]1CO do in these assays?
F508del corr: -2; E-sel inducer: 0; GSIS activator: 6; ERAP1 inh: 3; DENV2 CPE rescue: 47*

What do the screens show for `S=C(NCc1cccs1)NCC1CCCO1` (stereo not drawn)?
F508del corr: 1; GSIS activator: 3; ERAP1 inh: 1; DENV2 CPE rescue: -3

What do the screens show for `C[C@@H]1CCCCO[C@H](CN(C)C(=O)Nc2ccc(F)cc2)[C@@H](C)CN([C@H](C)CO)C(=O)c2cc(NC(=O)CCC(F)(F)F)ccc2O1`?
F508del corr: -2; miR-122 sensor: -1[16.7 µM]; GSIS activator: 1; ERAP1 inh: 0; DENV2 CPE rescue: 13

What do the screens show for `Cc1ccc(S(=O)(=O)Nc2cccc(Oc3cnccn3)c2)cc1`?
F508del corr: 2; miR-122 sensor: 23; GSIS activator: -2; ERAP1 inh: 1; DENV2 CPE rescue: -3

Results for Cc1noc(C)c1NC(=O)N(C)C[C@H]1OCCCC[C@H](C)Oc2ccc(NS(=O)(=O)c3ccccc3)cc2C(=O)N([C@@H](C)CO)C[C@@H]1C ?
F508del corr: 0; E-sel inducer: 0; miR-122 sensor: -6[16.7 µM]; GSIS activator: -7; ERAP1 inh: -3; DENV2 CPE rescue: 0

What do the screens show for `COc1ccc2c3c(n(C)c2c1)[C@@H](CO)N(Cc1ccccc1)CC31CCN(C(=O)c2ccccc2F)CC1`?
F508del corr: 1; E-sel inducer: 0; GSIS activator: 7; ERAP1 inh: 1; DENV2 CPE rescue: 12

How did CN1c2ccc(-c3ccc(C#N)cc3)cc2[C@H]2[C@H](CCN2C(=O)NC2CCCC2)[C@@H]1CO do in these assays?
F508del corr: -3; E-sel inducer: 0; miR-122 sensor: -16[16.7 µM]; GSIS activator: -14; ERAP1 inh: -3; DENV2 CPE rescue: -10

What do the screens show for `O=C(Nc1cccc(C(=O)O)c1)/C(=C\c1ccco1)NC(=O)c1ccccc1Cl`?
F508del corr: 1; miR-122 sensor: 2; GSIS activator: 2; ERAP1 inh: -30; DENV2 CPE rescue: -5

Results for COC(=O)c1sccc1NC(=S)N1CCN(C)CC1 ?
F508del corr: -1; E-sel inducer: 1; GSIS activator: 42*; DENV2 CPE rescue: -1

How did O=C(COc1ccc(Cl)cc1)NCCCNC(=O)c1cnccn1 do in these assays?
F508del corr: 0; E-sel inducer: 34*; GSIS activator: 6; ERAP1 inh: -4; DENV2 CPE rescue: 3

How did CCCNC(=O)Nc1ccc2c(c1)C(=O)N(C)C[C@H](OC)[C@@H](C)CN(CCC(F)(F)F)[C@@H](C)CO2 do in these assays?
F508del corr: 2; E-sel inducer: 0; miR-122 sensor: -10[16.7 µM]; GSIS activator: -16

How did CC(C)NC(=O)N(C)C[C@@H]1OCCCC[C@@H](C)Oc2ccc(NS(=O)(=O)c3ccc(F)cc3)cc2C(=O)N([C@@H](C)CO)C[C@H]1C do in these assays?
F508del corr: -2; E-sel inducer: 0; miR-122 sensor: -5[16.7 µM]; GSIS activator: -2; ERAP1 inh: 1; DENV2 CPE rescue: -9

What do the screens show for `CC(C)NC(=O)Nc1ccc2c(c1)C(=O)N([C@H](C)CO)C[C@H](C)[C@H](CN(C)S(=O)(=O)c1cn(C)cn1)OCCCC[C@H](C)O2`?
F508del corr: 0; miR-122 sensor: -2[16.7 µM]; GSIS activator: 20; ERAP1 inh: 1; DENV2 CPE rescue: -7

Results for N#Cc1cccc(-c2ccc([C@@H]3[C@@H]4CN(S(=O)(=O)c5ccc(-c6ccccc6)cc5)C[C@H]3N4)cc2)c1 ?
F508del corr: -8; E-sel inducer: 0; GSIS activator: 556*; ERAP1 inh: -3; DENV2 CPE rescue: -6

Results for Cc1ccc(NCc2cccc(B(O)O)c2)cc1 ?
F508del corr: 0; miR-122 sensor: 8; GSIS activator: 43*; ERAP1 inh: 1; DENV2 CPE rescue: -6

Results for C[C@@H]1CN([C@H](C)CO)C(=O)Cc2cc(NC(=O)Nc3ccccc3)ccc2O[C@@H]1CN(C)C(=O)NC1CCCCC1 ?
F508del corr: -2; E-sel inducer: 0; miR-122 sensor: 0[16.7 µM]; GSIS activator: -1; ERAP1 inh: -3; DENV2 CPE rescue: 35*

How did C[C@@H]1CN([C@@H](C)CO)C(=O)c2cccc(NC(=O)Nc3ccccc3)c2O[C@@H]1CN(C)CC1CCCCC1 do in these assays?
F508del corr: 1; E-sel inducer: 0; miR-122 sensor: 4[16.7 µM]; GSIS activator: -11; ERAP1 inh: 0; DENV2 CPE rescue: 36*

What do the screens show for `CO[C@H]1CN(C)C(=O)c2cc(NC(=O)Nc3ccc(Cl)cc3)ccc2OC[C@@H](C)N(C)C[C@H]1C`?
F508del corr: 0; E-sel inducer: 0; GSIS activator: -3; ERAP1 inh: -1; DENV2 CPE rescue: 12
